We go through two compounds from article PMC3437246 (Biochemistry, 2012).

Where two headings read alike, the source gives them in different places.

Assay [1] has as its target RB69pol Y567A mutant (Escherichia phage RB69, UniProt Q38087, D222A/D327A/Y567A). It is filed as biochemical, bacteriophage RB69. The note with it: for Kpol/Kd,app / kpol: Y567A mutant, template tC°; for kpol: 23°C, 10 mM Mg2+. The method in brief: (§1)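 Single-turnover rapid quench was run at 23°C in 66 mM Tris-HCl pH 7.4 using exonuclease-deficient RB69pol. Enzyme plus 5'-32P primer/tC° template was mixed with Mg2+ and varying dNTP for 5 ms to 1 min (final 1 μM enzyme, 90 nM P/T, 10 mM Mg2+). Reactions were EDTA-quenched and resolved on 8 M urea PAGE. kobs came from single-exponential fits, then kpol and Kd,app from a hyperbolic fit; efficiency is kpol/Kd,app.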

For assay [2], the target named is wt RB69pol (Escherichia phage RB69, UniProt Q38087, D222A/D327A). Type of assay: biochemical, bacteriophage RB69. Conditions: template tC°; for kpol: 23°C, 10 mM Mg2+. The method in brief: as §1
wt RB69pol, sequence (Q38087 whole entry D222A/D327A): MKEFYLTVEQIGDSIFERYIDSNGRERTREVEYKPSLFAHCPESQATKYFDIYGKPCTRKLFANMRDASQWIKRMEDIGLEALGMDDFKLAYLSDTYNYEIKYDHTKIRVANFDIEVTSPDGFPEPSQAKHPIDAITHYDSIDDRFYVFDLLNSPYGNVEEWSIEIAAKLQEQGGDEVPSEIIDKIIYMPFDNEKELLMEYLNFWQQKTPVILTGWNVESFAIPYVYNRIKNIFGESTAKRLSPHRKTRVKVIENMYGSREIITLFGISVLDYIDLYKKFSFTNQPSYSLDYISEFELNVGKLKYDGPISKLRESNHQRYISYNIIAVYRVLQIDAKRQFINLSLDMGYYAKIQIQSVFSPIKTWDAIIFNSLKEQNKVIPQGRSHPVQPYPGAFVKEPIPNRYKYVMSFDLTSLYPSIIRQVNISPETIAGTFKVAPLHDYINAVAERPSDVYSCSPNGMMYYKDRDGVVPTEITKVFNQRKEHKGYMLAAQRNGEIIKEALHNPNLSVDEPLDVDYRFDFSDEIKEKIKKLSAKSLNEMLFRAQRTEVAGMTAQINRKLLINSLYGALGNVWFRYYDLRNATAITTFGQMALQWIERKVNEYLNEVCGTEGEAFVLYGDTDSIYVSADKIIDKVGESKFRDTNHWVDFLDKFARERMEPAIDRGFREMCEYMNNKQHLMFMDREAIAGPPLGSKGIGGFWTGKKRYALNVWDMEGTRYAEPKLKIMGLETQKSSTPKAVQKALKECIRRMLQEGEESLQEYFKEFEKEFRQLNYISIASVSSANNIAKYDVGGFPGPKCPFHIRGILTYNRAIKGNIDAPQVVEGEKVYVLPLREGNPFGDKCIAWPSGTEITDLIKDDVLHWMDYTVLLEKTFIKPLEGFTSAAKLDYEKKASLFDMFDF
In assay [3] the target is Y567A-P/T binary complex (Escherichia phage RB69, UniProt Q38087, D222A/D327A/Y567A). Description: Equilibrium fluorescence titration of dNTP opposite tC°. It is filed as binding, bacteriophage RB69. The note with it: 1mM dNTP added to Y567A-P/T binary complex. Summed up: (§2)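 Exonuclease-deficient (D222A/D327A) RB69pol, wild type or Y567A, was expressed in E. coli BL21(DE). Enzyme at 1 μM was mixed with 300 nM 3'-dideoxy (ddC) terminated 13/18mer P/T carrying tC° at template position n, in 66 mM Tris-HCl pH 7.4 with 10 mM MgSO4 at 23°C. Excitation was 364 nm and emission was scanned 380–700 nm. Spectra were corrected for enzyme and buffer fluorescence.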
Y567A-P/T binary complex, sequence (Q38087 whole entry D222A/D327A/Y567A, one chain of several): as the sequence (Q38087 whole entry D222A/D327A) above, with Y567A counted along it

Assay [4] deals with Y567A RB69pol mutant (Escherichia phage RB69, UniProt Q38087, D222A/D327A/Y567A). Description: Stopped-flow fluorescence of tC° quenching on dGTP binding. Further details: species or system bacteriophage RB69.
Y567A RB69pol mutant, sequence (Q38087 whole entry D222A/D327A/Y567A): as the sequence (Q38087 whole entry D222A/D327A) above, with Y567A counted along it
Assay [5] has as its target T1, wt RB69pol-P/T binary complex (Escherichia phage RB69, UniProt Q38087, D222A/D327A). Description: Equilibrium fluorescence titration of dNTP opposite tC°. Type of assay: binding, bacteriophage RB69. The note with it: 1mM dNTP added to wt RB69pol-P/T binary complex. Summed up:
as §2

Assay [6] deals with T1, wt RB69pol-P/T binary complex. Description: Stopped-flow fluorescence of tC° quenching on dGTP binding. Conditions: full quenching within instrument dead-time (< 2 ms). Further details: species or system bacteriophage RB69.

RB69pol Y567A mutant, sequence (Q38087 whole entry D222A/D327A/Y567A): as the sequence (Q38087 whole entry D222A/D327A) above, with Y567A counted along it
T1 sequence (Q38087 whole entry D222A/D327A, one chain of several): as the sequence (Q38087 whole entry D222A/D327A) above

Turning to `Nc1ncnc2c1ncn2[C@H]1C[C@H](O)[C@@H](COP(=O)(O)OP(=O)(O)OP(=O)(O)O)O1` [dATP], in assay [1] (Y567A mutant relative to wt RB69pol), the “fold increase of incorporation efficiency opposite tC°” value stood at 200 fold. Besides, the “Kpol/Kd,app” value in assay [1] is 700000 M⁻¹ s⁻¹; in assay [2], 3500 M⁻¹ s⁻¹. For the same compound, the kpol in assay [1] worked out at 180 ± 10 s⁻¹; in assay [1] (listed as dAMP), 180 s⁻¹; in assay [2] it was 6 ± 0.2 s⁻¹; in assay [2] (listed as dAMP), 6 s⁻¹. Besides, the “fold difference in kpol between dGMP and dAMP” value in assay [2] is given as 40 fold. Moreover, the “quenching of tC° fluorescence” value in assay [3] is ~15%.

`Nc1nc2c(ncn2[C@H]2C[C@H](O)[C@@H](COP(=O)(O)OP(=O)(O)OP(=O)(O)O)O2)c(=O)[nH]1` [dGTP]: the “Kpol/Kd,app” value in assay [1] is 4.3e+07 M⁻¹ s⁻¹; in assay [2], 1.8e+06 M⁻¹ s⁻¹. Also, the values for the kpol in assay [1] and in assay [2] were 170 ± 10 s⁻¹ and 250 ± 7 s⁻¹, respectively. The “rate of tC° fluorescence quenching” value was > 500 s⁻¹ in assay [4] and “greater than 500 s^−1” in assay [6]. Besides, the “quenching of tC° fluorescence” value in assay [5] and in assay [3] was “about 30%” in each case.
